Test results as given in ChEMBL document CHEMBL1938288, “Discovery, synthesis, and pharmacological evaluation of spiropiperidine hydroxamic acid based derivatives as structurally novel histone deacetylase (HDAC) inhibitors” (J Med Chem, 2011).

Columns and labels:
Histone deacetylase = test: Inhibition of human HDAC in HeLa cell nuclear extracts using KI-104 Fluor de Lys as substrate by fluorescence assay; assay type: protein assay
In short: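 HDAC activity from partially purified HeLa nuclear extracts, using a fluorogenic acetylated histone peptide (Fluor de Lys) as substrate. Replicates n ≥ 2, mean values reported.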

K562 = test: Antiproliferative activity against human K562 cells after 72 hrs by CellTiter-Glo luminescent cell viability assay; assay type: functional, cell-based; settings: K562, 72 h
In short: (§1)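 Cells in exponential growth exposed to a range of inhibitor concentrations for 72 h. CellTiter-Glo reagent added, mixed 2 min to lyse cells, luminescence read 10 min later. IC50 derived from the concentration–response. Replicates n ≥ 2, mean shown.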

A549 = test: Antiproliferative activity against human A549 cells after 72 hrs by CellTiter-Glo luminescent cell viability assay; assay type: functional, cell-based; settings: A549, 72 h; in short: as §1
HCT-116 = test: Antiproliferative activity against human HCT116 cells after 72 hrs by CellTiter-Glo luminescent cell viability assay; assay type: functional, cell-based; settings: HCT-116, 72 h; in short: as §1
[1] = Oral bioavailability in mouse; assay type: ADME, organism-based; settings: in vivo
[2] = Clearance in mouse; assay type: ADME, organism-based; settings: in vivo

Row | SMILES | IC50 (Histone deacetylase) | IC50 (K562) | IC50 (A549) | IC50 (HCT-116) | bioavailability [1] | clearance [2]
1 | O=C(/C=C/c1ccc2c(c1)OC1(CCNCC1)CC2=O)NO | 1.41 µM | > 50 µM | 24.8 µM | 35.5 µM |  | 
2 | O=C(/C=C/c1cccc(S(=O)(=O)Nc2ccccc2)c1)NO [BELINOSTAT] |  |  |  |  | < 10% | 193 mL/min/kg
3 | CN1CCC2(CC1)CC(=O)c1cc(/C=C/C(=O)NO)ccc1O2 | 0.288 µM | 0.806 µM | 1.04 µM | 0.266 µM |  | 
4 | CCOC(=O)N1CCC2(CC1)CC(=O)c1cc(/C=C/C(=O)NO)ccc1O2 | 0.14 µM | 2.08 µM | 5.27 µM | 2.14 µM |  | 
5 | O=C(/C=C/c1ccc2c(c1)OC1(CCN(C(=O)c3ccccc3)CC1)CC2=O)NO | 0.366 µM | 3.19 µM | 8.78 µM | 4.92 µM |  | 
6 | CCOC(=O)N1CCC2(CC1)CC(=O)c1ccc(/C=C/C(=O)NO)cc1O2 | 0.408 µM | 2.19 µM | 2.78 µM | 3.03 µM |  | 
7 | O=C(/C=C/c1ccc2c(c1)CCC1(CCN(Cc3ccccc3)CC1)O2)NO | 9.02 µM | 38.6 µM | ≥ 50 µM | 28.2 µM |  | 
8 | CC(=O)N1CCC2(CC1)CC(=O)c1ccc(/C=C/C(=O)NO)cc1O2 | 1.04 µM | 6.08 µM | 11.3 µM | 36 µM |  | 
9 | O=C(CCCCCCC(=O)Nc1ccccc1)NO [VORINOSTAT] |  |  |  |  | < 10% | 
10 | O=C(/C=C/c1ccc2c(c1)C(=O)C1(CCN(Cc3ccccc3)CC1)O2)NO | 0.932 µM | 4.11 µM | 5.94 µM | 3.1 µM |  | 
11 | CC(=O)N1CCC2(CC1)Oc1ccc(/C=C/C(=O)NO)cc1C2=O | > 50 µM | > 50 µM | > 50 µM | > 50 µM |  | 
12 | O=C(/C=C/c1ccc2c(c1)OC1(CCN(Cc3ccccc3)CC1)CC2=O)NO | 2.173 µM | 8.94 µM | 12.2 µM | 8.41 µM |  | 
13 | O=C(/C=C/c1ccc2c(c1)C(O)CC1(CCN(Cc3ccccc3)CC1)O2)NO (stereo not given) | 1.21 µM | 2.95 µM | 5.25 µM | 2.33 µM |  | 
14 | CCOC(=O)N1CCC2(CC1)Oc1ccc(/C=C/C(=O)NO)cc1C2=O | 2.99 µM | 2.61 µM | 20.2 µM | 11.8 µM |  | 
15 | CN1CCC2(CC1)Oc1ccc(/C=C/C(=O)NO)cc1C2=O | 0.538 µM | 0.397 µM | 1.07 µM | 0.337 µM |  | 
16 | CN1CCC2(CC1)CC(=O)c1cc(C(=O)NO)ccc1O2 | > 50 µM | > 50 µM | > 50 µM | > 50 µM |  | 
17 | CC(=O)N1CCC2(CC1)CC(=O)c1cc(/C=C/C(=O)NO)ccc1O2 | 0.641 µM | 9.37 µM | 26.2 µM | 5.66 µM |  | 
18 | O=C(/C=C/c1ccc2c(c1)C(=O)CC1(CCN(C(=O)c3ccccc3)CC1)O2)NO | 0.316 µM | 1.65 µM | 5.52 µM | 2.2 µM |  | 
19 | CN1CCC2(CC1)CC(=O)c1ccc(/C=C/C(=O)NO)cc1O2 | 5.84 µM | 4.5 µM | 3.76 µM | 5.72 µM |  | 
20 | O=C(/C=C/c1ccc2c(c1)C(=O)CC1(CCNCC1)O2)NO | 0.082 µM | 5.77 µM | 2.72 µM | 1.59 µM |  | 
21 | O=C(/C=C/c1ccc2c(c1)C=CC1(CCN(Cc3ccccc3)CC1)O2)NO | 1.19 µM | 3.27 µM | 4.7 µM | 3.51 µM |  | 
22 | Cc1[nH]c2ccccc2c1CCNCc1ccc(/C=C/C(=O)NO)cc1 [PANOBINOSTAT] |  |  |  |  | < 10% | 305 mL/min/kg
23 | O=C(NO)c1ccc2c(c1)C(=O)CC1(CCN(C(=O)c3ccccc3)CC1)O2 | 29 µM | > 50 µM | > 50 µM | > 50 µM |  | 
24 | O=C(NO)c1ccc2c(c1)C(=O)CC1(CCN(Cc3ccccc3)CC1)O2 | 24 µM | 16 µM | 22 µM | 15 µM |  | 
25 | CC(=O)N1CCC2(CC1)CC(=O)c1cc(C(=O)NO)ccc1O2 | > 50 µM | > 50 µM | > 50 µM | > 50 µM |  | 
26 | CC(=O)NC1CC2(CCN(Cc3ccccc3)CC2)Oc2ccc(/C=C/C(=O)NO)cc21 (stereo not given) | 5.15 µM | > 50 µM | > 50 µM | 32.8 µM |  | 
27 | O=C(/C=C/c1ccc2c(c1)C(=O)C1(CCNCC1)O2)NO | 0.221 µM | 1.69 µM | 1.09 µM | 0.832 µM |  | 
28 | O=C(/C=C/c1ccc2c(c1)C(=O)C1(CCN(C(=O)c3ccccc3)CC1)O2)NO | 2.55 µM | 7.43 µM | 22.1 µM | 12.3 µM |  | 
